Assays:
Format in all cases: functional
Mus musculus [1] = test: Trypanocidal Activity at I.C.E. value 0.37 when administered subcutaneously.
In short: (§1)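 Blood-stage T. rhodesiense infection came from a standard inoculum lethal to all untreated mice. Drug was given by subcutaneous injection to groups of five mice. Survival beyond 30 days counted as cure. […] Sub-curative doses scored 0, and data were normalized at each dose.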

Mus musculus [2] = test: Trypanocidal Activity at I.C.E. value 0.46 when administered subcutaneously.; in short: as §1
Mus musculus [3] = test: Trypanocidal Activity at I.C.E. value 0.26 when administered subcutaneously.; in short: as §1
Mus musculus [4] = test: Trypanocidal Activity at I.C.E. value 0.67 when administered subcutaneously.
In short: (§2)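 Mice, in groups of five per dose, were given a standard inoculum of blood-stage T. rhodesiense that is lethal to all untreated controls, then dosed subcutaneously. Usually 11 dose levels were used (2^n × 0.42 mg/kg).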

[5] = test system: Trypanosoma brucei rhodesiense; test: In Vitro measurement of inhibition of thymidine uptake in cell culture of Trypanosoma rhodesiense; settings: read-out: ID50 (the source's name)
In short: (§3)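 Parasites harvested from infected rats and incubated 3 h across a drug concentration series, usually 0.1–100 µg/mL. Incorporation of radiolabeled thymidine measured. ID50 is the concentration (µg/mL) producing 50% inhibition.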

Mus musculus [6] = test: Trypanocidal Activity at I.C.E. value 0.48 when administered perorally.
[7] = test system: Trypanosoma brucei rhodesiense; test: In Vitro measurement of inhibition of leucine uptake in cell culture of Trypanosoma rhodesiense; settings: read-out: ID50 (the source's name)
In short: (§4)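 Trypanosomes harvested from infected rats, cultured 3 h with several concentrations of drug, usually 0.1–100 µg/mL. Radiolabeled L-leucine uptake measured. ID50 is the concentration in µg/mL giving 50% inhibition of incorporation.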

Mus musculus [8] = test: Trypanocidal Activity at I.C.E. value 0.10 when administered perorally.
Mus musculus [9] = test: Trypanocidal Activity at I.C.E. value 0.18 when administered subcutaneously.
Mus musculus [10] = test: Trypanocidal Activity at I.C.E. value 0.61 when administered perorally.
Mus musculus [11] = test: Trypanocidal Activity at I.C.E. value 0.69 when administered subcutaneously.; in short: as §2
Mus musculus [12] = test: Trypanocidal Activity at I.C.E. value 0.31 when administered subcutaneously.; in short: as §1
Mus musculus [13] = test: Trypanocidal Activity at I.C.E. value 0.29 when administered subcutaneously.; in short: as §1
Mus musculus [14] = test: Trypanocidal Activity at I.C.E. value 0.63 when administered subcutaneously.; in short: as §2
Mus musculus [15] = test: Trypanocidal Activity at I.C.E. value 0.58 when administered subcutaneously.; in short: as §2
Mus musculus [16] = test: Trypanocidal Activity at I.C.E. value 0.27 when administered subcutaneously.; in short: as §1
Mus musculus [17] = test: Trypanocidal Activity was determined after subcutaneous administration; in short: as §2
Mus musculus [18] = test: Trypanocidal Activity at I.C.E. value 0.57 when administered perorally.
Mus musculus [19] = test: Trypanocidal Activity at I.C.E. value 0.33 when administered subcutaneously.; in short: as §1
Mus musculus [20] = test: Trypanocidal Activity at I.C.E. value 0.35 when administered perorally.
Mus musculus [21] = test: Trypanocidal Activity at I.C.E. value 0.21 when administered subcutaneously.
[22] = test system: Trypanosoma brucei rhodesiense; test: In Vitro measurement of inhibition of thymidine uptake in cell culture of Trypanosoma rhodesiense.; settings: read-out: ID50 (the source's name); in short: as §3
[23] = test system: Trypanosoma brucei rhodesiense; test: In Vitro measurement of inhibition of leucine uptake in cell culture of Trypanosoma rhodesiense.; settings: read-out: ID50 (the source's name); in short: as §4
Mus musculus [24] = test: Trypanocidal Activity at I.C.E. value 0.45 when administered perorally.
Mus musculus [25] = test: Trypanocidal Activity at I.C.E. value 0.85 when administered subcutaneously.; in short: as §2
Mus musculus [26] = test: Trypanocidal Activity at I.C.E. value 0.43 when administered subcutaneously.; in short: as §1
Mus musculus [27] = test: Trypanocidal Activity at I.C.E. value 0.64 when administered subcutaneously.; in short: as §2
Mus musculus [28] = test: Trypanocidal Activity at I.C.E. value 0.45 when administered subcutaneously.; in short: as §1

Br.Cn1cc[n+](C)c1COc1ccc(/C=N/NC2=NCCN2)cc1.[Br-]
CD50 (Mus musculus [1]): 3.3 mg/kg

Cc1ccc(S(=O)(=O)[O-])cc1.Cn1c(COc2ccc(/C=N/NC(=O)c3ccc(N)cc3)cc2)[n+](C)c2ccccc21
CD50 (Mus musculus [1]): 6.6 mg/kg

Br.CC(NC(=N)N/N=C/c1ccc(-c2cn3ccccc3[n+]2C)cc1)c1ccco1.[Br-] (stereo unspecified)
CD50 (Mus musculus [2]): 1.6 mg/kg

Br.Cc1ccc2n(c1)cc(-c1ccc(/C=N/NC(=N)NN3CCOCC3)cc1)[n+]2C.[Br-]
CD50 (Mus musculus [1]): 3.3 mg/kg

Br.CN(C)C(=N)N/N=C/c1ccc(OCc2cn3ccccc3[n+]2C)cc1.[Br-]
CD50 (Mus musculus [3]): 3.3 mg/kg

Br.Cn1c(COc2ccc(/C=N/NC(=N)N)cc2)[n+](C)c2ccccc21.[Br-]
CD50 (Mus musculus [4]): 0.4 mg/kg
IC50 [5]: 1.9 µg/mL
CD50 (Mus musculus [6]): 13 mg/kg
IC50 [7]: 6.1 µg/mL

Br.CCNC(=N)N/N=C/c1ccc(OCc2cccc[n+]2C)cc1.[Br-]
CD50 (Mus musculus [8]): 212 mg/kg
CD50 (Mus musculus [9]): 6.6 mg/kg

Br.C[n+]1c(-c2ccc(/C=N/NC3=NCCCN3)cc2)cn2ccccc21.[Br-]
CD50 (Mus musculus [4]): 0.1 mg/kg
CD50 (Mus musculus [10]): 6.6 mg/kg

Br.Cc1ccc2n(c1)cc(COc1ccc(/C=N/NC3=NCCCN3)cc1)[n+]2C.[Br-]
CD50 (Mus musculus [11]): 0.8 mg/kg

C[n+]1c(-c2ccc(/C=N/Nc3nccs3)cc2)cn2ccsc21.[Br-]
CD50 (Mus musculus [12]): 26 mg/kg

Br.CC/N=C(\NCC)N/N=C/c1ccc(OCc2n(C)c3ccccc3[n+]2C)cc1.[Br-]
CD50 (Mus musculus [8]): 212 mg/kg
CD50 (Mus musculus [13]): 6.6 mg/kg

C[n+]1c(-c2ccc(/C=N/Nc3ccccn3)cc2)cn2ccccc21.Cc1ccc(S(=O)(=O)[O-])cc1
CD50 (Mus musculus [9]): 212 mg/kg

C[n+]1c(-c2ccc(/C=N/NC3N=NC(=S)N3N)cc2)cn2ccccc21.[Br-] (stereo unspecified)
CD50 (Mus musculus [9]): 53 mg/kg

Cc1ccc(S(=O)(=O)O)cc1.Cc1ccc(S(=O)(=O)[O-])cc1.Cn1cc[n+](C)c1/C=C/c1ccc(/C=N/NC(=N)N2CCCC2)cc1
CD50 (Mus musculus [14]): 0.03 mg/kg

Br.C/N=C(/NC)N/N=C/c1ccc(-c2cn3ccc(C)cc3[n+]2C)cc1.[Br-]
CD50 (Mus musculus [15]): 0.4 mg/kg

C[n+]1ccc(COc2ccc(/C=N/NC(=O)c3ccc(N)cc3)cc2)cc1.Cc1ccc(S(=O)(=O)[O-])cc1
CD50 (Mus musculus [16]): 26 mg/kg

Br.CCSc1ccc2n(c1)cc(-c1ccc(/C=N/NC3=NCCN3)cc1)[n+]2C.[Br-]
CD50 (Mus musculus [11]): 3.3 mg/kg

CCNC(=N)N/N=C/c1ccc(OCc2n(C)cc[n+]2C)cc1.Cc1ccc(S(=O)(=O)O)cc1.Cc1ccc(S(=O)(=O)[O-])cc1
CD50 (Mus musculus [17]): 6.6 mg/kg

Cc1ccc(S(=O)(=O)O)cc1.Cc1ccc(S(=O)(=O)[O-])cc1.Cn1c(COc2ccc(/C=N/NC(=N)N3CCCC3)cc2)[n+](C)c2ccccc21
CD50 (Mus musculus [18]): 6.6 mg/kg
CD50 (Mus musculus [19]): 0.8 mg/kg

Br.CCNC(=N)N/N=C/c1ccc(-c2cn3cc(C)ccc3[n+]2C)cc1.[Br-]
CD50 (Mus musculus [20]): 26 mg/kg
CD50 (Mus musculus [4]): 0.4 mg/kg

Br.C[n+]1c(COc2ccc(/C=N/NC(=N)N3CCCC3)cc2)cn2cc(C(F)(F)F)ccc21.[Br-]
CD50 (Mus musculus [16]): 26 mg/kg

C[n+]1c(-c2ccc(/C=N/NC3N=NC(=S)N3N)cc2)cn2ccsc21.[Br-] (stereo unspecified)
CD50 (Mus musculus [21]): 212 mg/kg
IC50 [5]: 2.4 µg/mL
IC50 [7]: 4.6 µg/mL

Br.CCCNC(=N)N/N=C/c1ccc(-c2cn3ccc(C)cc3[n+]2C)cc1.[Br-]
IC50 [22]: 1.9 µg/mL
IC50 [23]: 4.6 µg/mL
CD50 (Mus musculus [24]): 26 mg/kg
CD50 (Mus musculus [14]): 0.2 mg/kg

Br.Cc1ccc2n(c1)cc(COc1ccc(/C=N/NC(=N)NO)cc1)[n+]2C.[Br-]
CD50 (Mus musculus [25]): 0.2 mg/kg

Br.Cc1ccc2n(c1)cc(-c1ccc(/C=N/NC(=N)N(C)C)cc1)[n+]2C.[Br-]
CD50 (Mus musculus [26]): 0.8 mg/kg

Br.Cc1cccc2n1cc(COc1ccc(/C=N/NC3=NCCN3)cc1)[n+]2C.[Br-]
CD50 (Mus musculus [27]): 0.8 mg/kg

Br.C/N=C(\NC)N/N=C/c1ccc(OCc2cn3ccccc3[n+]2C)cc1.[Br-]
CD50 (Mus musculus [20]): 53 mg/kg
CD50 (Mus musculus [28]): 0.8 mg/kg

— ChEMBL document CHEMBL1124947, “Cationic antiprotozoal drugs. Trypanocidal activity of 2-(4'-formylphenyl)imidazo[1,2-a]pyridinium guanylhydrazones and related derivatives of quaternary heteroaromatic compounds” (J Med Chem, 1990)
